# NPY-Y1 antag = blocks the human neuropeptide Y Y1 receptor | P25929 | HEK293-CNG Y1 cells, membrane potential fluorescence; NPY at EC95, then isoproterenol | inhibition, % at 3.6 µM | 200,000 compounds, 1% hits | AID 1040;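 active = inhibition above the campaign mean inhibition of all tested compounds plus 3 SD, cut at about 20% in these data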;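 also: 0% = DMSO wells given NPY plus isoproterenol and 100% = isoproterenol alone without NPY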
# Target sequence (P25929 whole entry, looked up): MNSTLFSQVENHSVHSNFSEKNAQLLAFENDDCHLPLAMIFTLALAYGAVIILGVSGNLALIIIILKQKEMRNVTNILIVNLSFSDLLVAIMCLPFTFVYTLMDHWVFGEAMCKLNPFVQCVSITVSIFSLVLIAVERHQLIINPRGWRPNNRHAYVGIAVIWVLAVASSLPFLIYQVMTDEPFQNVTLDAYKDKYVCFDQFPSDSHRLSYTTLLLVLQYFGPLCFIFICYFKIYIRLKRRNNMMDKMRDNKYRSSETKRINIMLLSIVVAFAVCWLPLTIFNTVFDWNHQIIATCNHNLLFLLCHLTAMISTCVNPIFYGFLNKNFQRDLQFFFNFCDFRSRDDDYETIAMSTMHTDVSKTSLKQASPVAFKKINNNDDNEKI
#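 Material: HEK293 Y1/CNG channel cell line; also added: NPY (25 nM), isoproterenol (1 µM), Ro 20-1724 (25 µM); doses: one concentration, 3.6 µM, in 0.4% DMSO; schedule: compound incubation 1 h at room temperature, readout 45 min post-stimulation; technique: membrane potential fluorescence; measure: fluorescence ratio normalized to % inhibition between controls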
# Furin inhibitor = blocks human furin protease activity | P09958 | purified furin, fluorogenic substrate cleavage | inhibition, % at 20 µM or 30 µM | 220,000 compounds, 0.061% hits; in the data active = inhibition above about 25%
# NPY1 pot ag = human NPY-Y1 potentiation or agonism, primary screen | NPY-Y1 expressing cells, potentiator/agonist activation | activation, % at 3.6 µM | 220,000 compounds, 0.37% hits | AID 1304; in the data active = activation above about 33%, passing the limit was not always enough;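 also: cells stimulated with NPY at EC10 then isoproterenol at EC100; 0% = low agonist plus stimulus and 100% = saturating agonist plus stimulus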
# NPY-Y2 PAM-ag = human NPY-Y2 potentiation or agonism, primary screen; P49146; cells expressing NPY-Y2, potentiator/agonist read-out; activation, % at 3.6 µM; 220,000 compounds, 0.45% hits; AID 1359; in the data active = activation above about 27%;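 also: cells stimulated with NPY near EC25 plus isoproterenol at EC100; 0% = vehicle plus submaximal agonist and 100% = vehicle plus saturating agonist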
# Target sequence (P49146 whole entry, looked up): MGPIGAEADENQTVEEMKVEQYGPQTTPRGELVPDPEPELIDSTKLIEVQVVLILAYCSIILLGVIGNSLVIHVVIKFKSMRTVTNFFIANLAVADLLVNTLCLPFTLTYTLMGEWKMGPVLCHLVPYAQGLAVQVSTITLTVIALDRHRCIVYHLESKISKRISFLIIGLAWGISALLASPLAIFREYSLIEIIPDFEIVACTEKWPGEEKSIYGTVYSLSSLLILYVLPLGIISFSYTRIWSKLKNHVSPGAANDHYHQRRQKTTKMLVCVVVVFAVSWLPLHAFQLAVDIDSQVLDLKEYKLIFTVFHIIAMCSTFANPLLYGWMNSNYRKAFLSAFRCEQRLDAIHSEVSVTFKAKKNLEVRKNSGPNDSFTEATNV
# Cl transport mod = modulates chloride dependent transport by human KCC2 | KCC2 cells, thallium flux FluoZin-2 fluorescence | B-score of Tl+ flux slope (higher = more flux/activation; lower = inhibition) at 10 µM | 190,000 compounds, 2.2% hits;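 active = thallium flux slope and its plate-corrected score both differing from the plate sample mean at a set confidence after two filtering rounds, in either direction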;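 also: slope of fluorescence scaled to starting intensity during 10 to 20 s after thallium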
# NPY Y2 blocker = antagonists of human neuropeptide Y receptor Y2 | AID 793 | inhibition, % at 2.7 µM | 140,000 compounds, 0.99% hits | NPY-Y2 expressing cells, antagonist mode; in the data active = inhibition above about 17%;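 also: 0% = vehicle with agonist challenge and 100% = reference antagonist with challenge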
# KCC2 secondary = confirmation of human KCC2 transport modulators. shares compounds with Cl transport mod. HEK293-KCC2, thallium flux, FluoZin2 fluorescence; active compounds read high. normalised thallium flux (F/F0 slope) at 10 µM. 3,700 compounds, 15% hits;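 active = thallium flux slope above the same plate's solvent-only control mean plus 3 SD; inconclusive = the two replicate wells disagree; inactive = no significant difference from solvent-only control wells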
# KCC2 bumet counter = thallium flux persisting under bumetanide in KCC2 cells, counter-screen secondary assay | normalized thallium flux at 10 µM | HEK293-KCC2 + bumetanide/ouabain, thallium flux FluoZin2; active compounds read high | shares compounds with Cl transport mod | 3,700 compounds, 49% hits;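 active = thallium entry rate above the same plate's blocked-transporter control wells by more than 3 SD; inconclusive = the two repeat wells disagree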;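 also: raw slope of fluorescence over initial fluorescence between 10 and 20 s after thallium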
# KCC2 secondary2 = KCC2 (human) modulation, second secondary assay; shares compounds with Cl transport mod; HEK293-KCC2, thallium flux FluoZin2 fluorescence; actives lie on both sides; F/F0 rise rate, 10–20 s post-thallium; 3,700 compounds, 23% hits; normalized thallium flux at 10 µM; AID 1715;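 active = thallium flux slope more than 3 SD above or below the plate's solvent-only control mean, mostly below; inconclusive = the two repeat wells disagreed; inactive = no significant shift from solvent-only controls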;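 also: raw slope with 0.1% DMSO as baseline and bumetanide as block control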
# HEK293 Tl flux = parental HEK flux effect, counter-screen. shares compounds with Cl transport mod. thallium flux rate (normalised fluorescence) at 10 µM. AID 1716. HEK293 parental cells, thallium flux FluoZin2, ouabain; baseline-ratio fluorescence slope, 10–20 s after thallium. 3,700 compounds, 46% hits;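 active = thallium flux rate significantly above the same plate's solvent-only control wells, beyond their mean plus 3 SD; inconclusive = the two replicate wells gave conflicting results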
# KCC2 retest ouab = KCC2 (human) modulation, ouabain retest. HEK293-KCC2, thallium flux FluoZin2 fluorescence; bidirectional: low = inhibitor, high = activator. shares compounds with Cl transport mod. 3,700 compounds, 48% hits. raw Tl+ flux slope (below DMSO = inhibition, above = activation) at 10 µM. AID 1717;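 active = thallium flux slope beyond 3 SD from same-plate DMSO control mean in most replicates, usually higher, sometimes lower; inconclusive = repeat tests gave conflicting results; inactive = no significant difference from controls in most replicates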;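 also: slope of initial-normalized fluorescence between seconds 10 and 20 after thallium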
# HEK293 Tl flux2 = parental HEK flux effect, counter-screen 2; shares compounds with Cl transport mod; AID 1718; HEK293 parental, thallium flux FluoZin-2 fluorescence slope; thallium flux slope at 10 µM; 3,700 compounds, 33% hits;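 active = thallium flux slope above the same plate's solvent-control mean plus 3 SD in both duplicate wells; inconclusive = duplicate wells that disagreed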;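 also: run without ouabain in cells lacking the KCC2 cotransporter; slope of fluorescence scaled to its starting value between 10 and 20 s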
# * hit, by the source's call; u = inconclusive; x = no result shown. Most compounds without a hit are left out; they make up all but 3.7% or so of the library.
SMILES,NPY-Y1 antag,Furin inhibitor,NPY1 pot ag,NPY-Y2 PAM-ag,Cl transport mod,NPY Y2 blocker,KCC2 secondary,KCC2 bumet counter,KCC2 secondary2,HEK293 Tl flux,KCC2 retest ouab,HEK293 Tl flux2
COc1cc(NC(=O)c2ccco2)c(C(=O)OCC(=O)c2c[nH]c3ccccc23)cc1OC,2.8,-17.7,-1.7,-8.0,-0.436,-0.1,x,x,x,x,x,x
Cc1ccc(NC(=O)CCCSc2ccccc2)cc1S(=O)(=O)N1CCOCC1,0.5,-10.8,20.1,12.0,-2.98*,x,0.0183,0.00445,u,0.00681,0.0155,0.01
O=C(c1cc(COc2c(F)cccc2F)on1)N1CCc2ccccc2C1,10.6,-23.0,-28.6,-22.6,-4.44*,x,0.00628,0.0054,0.0346,0.00384,0.0146*,0.0122
CN1CCC(N(C)CC(O)c2ccccc2)CC1 (stereo unspecified),-5.0,-11.7,8.6,3.7,0.493,x,x,x,x,x,x,x
O=C(Oc1c(Cl)cc(Cl)c2cccnc12)c1cccs1,4.2,1.0,-3.4,-3.8,3*,2.3,0.00833,0.0299*,0.0344,0.0158*,0.0351*,u
S=c1[nH]nc(Nc2cccc3ccccc23)s1,x,-11.7,0.3,-9.2,30.3*,x,0.00783*,0.0233*,0.0166*,0.00878*,0.016*,0.00986
COCCN(Cc1ccccc1)C(=O)c1c(C)nn(-c2ccccc2)c1C,3.4,-14.3,-0.6,-6.6,0.271,x,x,x,x,x,x,x
O=C(NCCc1ccccc1)c1ccc(Cl)nc1,1.7,-15.8,14.9,2.5,0.0986,1.4,x,x,x,x,x,x
Nc1ccc(C(=O)OCC(=O)N2CCN(C(=O)c3ccco3)CC2)cc1[N+](=O)[O-],5.1,-5.3,-12.7,11.0,0.02,5.3,x,x,x,x,x,x
O=c1c2ccc(Cl)cc2[nH]c(=S)n1Cc1cccnc1,7.3,-2.9,-8.2,-7.8,3.56*,2.3,0.0129*,0.0297*,0.0345,0.0153*,0.0284,0.0115*
CN(C)CC(C)(C)CNC(=O)CC1C(=O)NCCN1Cc1ccc(-c2ccccc2)cc1 (stereo unspecified),-0.3,-23.3,-3.9,10.7,0.397,x,x,x,x,x,x,x
COc1ccc(OC)c(NC(=O)C(C)Oc2ccc(Br)cc2)c1 (stereo unspecified),18.3,-15.8,-18.1,-20.1,-0.245,x,x,x,x,x,x,x
COc1cc(-c2csc(N3CCOCC3)n2)cc(OC)c1OC,-1.5,-16.6,2.4,19.0,-0.024,0.0,x,x,x,x,x,x
COc1ccc(OCc2nnc(SCC(=O)c3ccccc3)o2)cc1,13.0,-5.6,-20.3,-31.9,x,x,x,x,x,x,x,x
Cc1ccc(Nc2nnc(SCC(=O)c3ccc(Br)s3)s2)c(C)c1,-0.2,-14.9,-24.1,-0.8,-3.86*,5.9,0.0101,u,u,0.00697,0.0134*,0.0102
O=C(Nc1ccc(S(=O)(=O)Nc2ccc(F)cc2)cc1)c1ccc(CN2CCOCC2)cc1,4.4,-22.9,-6.4,14.5,0.812,x,x,x,x,x,x,x
Cc1nnc(SCC(=O)NNC(=O)c2ccco2)n1-c1cccc(Cl)c1,-2.2,-8.5,-0.1,5.7,-3.6*,x,0.00941,u,0.0304,0.00801,0.0653,u
CSc1ncc(Cl)c(C(=O)C(C#N)c2nc3c(C)cc(C)cc3c(=O)[nH]2)n1 (stereo unspecified),3.8,-11.3,-18.6,-9.1,5.05*,7.7,0.007,0.0192*,0.0338,0.0163*,u,0.0152*
Cc1ccc(C)n1-c1ccc(-c2ccnc(N)n2)cc1,-5.8,-7.3,0.4,-6.3,1.82,x,x,x,x,x,x,x
CC(=O)Nc1ccc(S(=O)(=O)N(C)CC(=O)OCC(=O)N2CCc3ccccc32)cc1,0.5,-14.0,-13.4,-10.8,-3.82*,0.8,0.00673,0.00653,0.0285,u,0.0196*,u
COCCN(C(=O)CC1C(=O)NCCN1Cc1ccc(-c2ccccc2)cc1)C(C)C (stereo unspecified),2.9,-17.6,17.6,13.1,-0.0925,x,x,x,x,x,x,x
CCOc1ccc2nc(N3C(=O)/C(=C/c4ccc(Cl)cc4)NC3=S)sc2c1,8.1,0.7,9.9,0.0,18.8*,0.6,0.00725,0.0455*,0.0493*,0.0628*,0.0483*,0.0466*
O=C(CSc1ncnc2sc3c(c12)CCCC3)c1ccco1,9.2,-42.9,-13.8,3.9,19.2*,1.7,u,0.0953*,0.0378,u,0.0551*,u
O=C(Cn1cnc2ccccc21)NCc1ccccc1,2.7,-19.4,-7.5,-3.1,0.554,1.9,x,x,x,x,x,x
NC(=O)C(c1ccc(Sc2ccccc2)nn1)c1ccc(Cl)cc1Cl (stereo unspecified),-1.2,-9.7,-12.5,-2.8,4.03*,1.2,0.00797,0.00464,0.0333,0.00712,0.0178,0.0119
SMILES,NPY-Y1 antag,Furin inhibitor,NPY1 pot ag,NPY-Y2 PAM-ag,Cl transport mod,NPY Y2 blocker,KCC2 secondary,KCC2 bumet counter,KCC2 secondary2,HEK293 Tl flux,KCC2 retest ouab,HEK293 Tl flux2
CC(OC(=O)c1ccccc1NCc1ccco1)C(=O)Nc1ncc(Cl)cc1Cl (stereo unspecified),5.2,-34.9,-8.9,-9.8,-3.02*,6.4,0.00885,0.00578,0.0295,0.00641,u,u
O=C(CSc1ccc(F)cc1)Nc1ccc(C2SCCS2)cc1,x,-27.5,20.5,1.4,0.598,x,x,x,x,x,x,x
Brc1ccccc1OCCOCCOc1cccc2cccnc12,8.0,-17.3,-16.0,-29.3,-2.06,6.7,x,x,x,x,x,x
Cc1ccc(-c2cc(C(F)F)n3ncc(C(=O)N4CCN(c5cccc(C)c5C)CC4)c3n2)cc1,-0.9,-20.0,-8.6,3.4,-0.159,-2.5,x,x,x,x,x,x
C/C(=N\NC(=O)c1ccncc1)c1cc2ccccc2o1,7.4,-18.2,9.6,9.3,10.9*,x,u,0.0243*,0.0335,0.0277*,0.0323*,u
CCCCN=Cc1c(C)[nH]n(-c2ccccc2)c1=S,-2.4,-9.6,-8.1,1.5,0.429,x,x,x,x,x,x,x
COC(=O)Cc1[nH]n(-c2nc3ccccc3s2)c(=O)c1C(C)=Nc1ccc(Cl)cc1,x,-3.0,24.6,1.6,7.45*,x,0.00873,0.0143*,0.0299,0.0126*,u,u
Cc1cc2sc3nc(=O)n(-c4ccccc4)c(=O)n3c2cc1C,x,-25.4,5.6,-25.1,0.0263,x,x,x,x,x,x,x
COc1ccc(-c2nnc(NC(=O)c3ccccc3C)o2)cc1,x,-32.6,x,x,4.49*,x,0.0149*,0.0239*,0.0308,0.0128*,0.0265,u

# Source: PubChem (several laboratories)
